Measured values: ChEMBL document CHEMBL4513216, “Probing the Open Global Health Chemical Diversity Library for Multistage-Active Starting Points for Next-Generation Antimalarials” (ACS Infect Dis, 2020)

Assay: Toxicity liver stage against HepG2, at 10uM
Assay type: cell-based
Set-up: test concentration 10 uM, cell line HepG2-A16-CD81EGFP
Details: human, HepG2-A16-CD81EGFP cells; read-out: INHIBITION
How it was run: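 Uninfected HepG2-A16-CD81EGFP cells, 3 × 10^3 per well, 1536-well, plated on prespotted compound at 10 μM final, parasite-free screening media added to match infected plates; puromycin 10 μM positive, DMSO 0.5% negative; run in parallel with 48 h PbLuc assay at 37 °C, 5% CO2; viability by CellTiter-Glo luminescence, normalized to controls.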

Row | SMILES | cytotoxicity at 10 µM
1 | CCN(C(=O)Cn1cc(Cl)cn1)c1ccccc1 | -8.01%
2 | N#Cc1ccc(NCCCN2C(=O)COc3ccccc32)nc1 | 11%
3 | Cc1nc(C)n(CC2CCCN(Cc3nnc(C(C)(C)C)o3)C2)n1 (stereo unspecified) | -11%
4 | Cc1cccc(-c2nc(C)nn2CN2CCN(c3ncccn3)CC2)c1 | -6.45%
5 | CC(C)C[C@H](N)COc1cccc(F)c1Oc1cccc(Cl)c1 | 86.1%
6 | CCC(C(=O)Nc1ccc(-c2nc(C)n[nH]2)cc1)N1CCCC1=O (stereo unspecified) | -44.8%
7 | COc1ccccc1NC(=O)Cc1c(C)nc2c(c1C)c(=O)[nH]n2C | -1.68%
8 | Cn1cccc1C(=O)N1C[C@@H]2COC[C@]2(CNS(C)(=O)=O)C1 | 4.38%
9 | CN1CCN(C(=O)c2nc3c(o2)CN(C(=O)c2cccnc2)C3)CC1 | -7.06%
10 | CC(C)c1sc(Br)nc1C(=O)NCc1ccco1 | -2.89%
11 | Cn1nc(COc2cccnc2)c2c1CCN(Cc1ccco1)C2 | -5.57%
12 | CO[C@@H]1CN(c2ccccc2)S(=O)(=O)[C@@]12CCN(C(=O)N(C)C)C2 | 10.1%
13 | Cc1cc(CN2CCC(CNS(=O)(=O)c3c(C)noc3C)CC2)c(C)o1 | 5.81%
14 | CC(C)c1ocnc1C(=O)Nc1cccc(Cn2ccccc2=O)c1 | 8.15%
15 | Cc1cc(C(=O)Nc2n[nH]c(C3CC3)n2)c2c(C)nn(C)c2n1 | 0.583%
16 | O=C1NC[C@@]2(C(=O)O)CN(Cc3ccc(Oc4ccccc4)cc3)C[C@@H]12 | -8.39%
17 | Cc1nnc(Nc2cccc(C3CCN(CCO)CC3)n2)s1 | 2.37%
18 | Cc1nc(C)c(C(=O)N2CCCC2(C)C(=O)NC2CCCC2)s1 (stereo unspecified) | -1.13%
19 | Cc1nc(C2CCCN(C(=O)c3ccc(N4CCCC4)nn3)C2)no1 (stereo unspecified) | -13.6%
20 | Cc1ccc(NC(=O)Cc2cnc3n(C)c(=O)[nH]c(=O)n23)cc1 | 8.24%
21 | COC(=O)c1ccc2ccn(CC3COCCO3)c(=O)c2c1 (stereo unspecified) | 3.26%
22 | O=C(Cc1ccc(F)c(Br)c1)N1CCN(CCO)CC1 | -11.5%
23 | c1ccc(CN2CCc3ncnc(N4CCCC4)c3CC2)nc1 | -8.35%

Row | SMILES | cytotoxicity at 10 µM
24 | CN(Cc1c[nH]nc1-c1ccc(F)cc1F)Cc1nccn1C | 2.5%
25 | Cc1nn(C)cc1CN1CCCn2nc(CNC(=O)C3CCC3)cc2C1 | 2.84%
26 | CC(Cn1cccn1)NCc1csc(COc2ccccc2)n1 (stereo unspecified) | -8.51%
27 | Cc1cccc(CN2Cc3[nH]nc(COCc4nccs4)c3C2)n1 | -7.12%
28 | CC(=O)c1c(C)cc(C)c(Cn2ccnc2S(C)(=O)=O)c1C | -0.657%
29 | Cc1noc(C)c1CN1CCCC2(C1)CN(Cc1nccn1C)CCO2 (stereo unspecified) | 7.69%
30 | Cc1cc(NC2CCN(Cc3ccccn3)CC2)n2nc(C)c(C)c2n1 | 0.951%
31 | O=c1ccc(-n2ccnc2)nn1CCNS(=O)(=O)c1ccc(Cl)s1 | -1.36%
32 | O=C(Cn1nc(Br)nc1Br)N1CCCC1 | 5.38%
33 | c1csc(-c2nc(CN3CCOC(Cn4cccn4)C3)cs2)c1 (stereo unspecified) | -8.25%
34 | Cc1ccc(-c2ccc(=O)n(CC(=O)Nc3nccs3)n2)cc1 | -10.2%
35 | O=c1ccn(Cc2nc(-c3ccccc3F)cs2)c(=O)[nH]1 | -1.2%
36 | CC(C)COc1cncc(NCC(O)c2ccco2)n1 (stereo unspecified) | -2.85%
37 | O=c1nc(CNc2ccccc2)[nH]n1Cc1ccccc1 | 4.13%
38 | CN(Cc1cc(-c2ccncc2)no1)C(=O)[C@@H]1CSCN1C | -2.62%
39 | CC(=O)Cn1c(C)cc(=O)c2cc(F)ccc21 | -4.46%
40 | O=C(O)CN1CCC(c2ccccc2)C1 (stereo unspecified) | 1.67%
41 | Cc1noc(C)c1CNCC1COCc2c(-c3ccsc3)nnn2C1 (stereo unspecified) | 5.74%
42 | COc1ccc2nnc(CCCC(=O)NCc3ccccc3OC)n2n1 | -5.95%
43 | COCC1CN(c2ccc3c(Cl)ccnc3c2F)CCO1 (stereo unspecified) | 25%
44 | Cc1ccsc1CNCCCOc1ccccn1 | -0.575%
45 | CCCNC(=O)c1ccc2c(OC)n(C)nc2c1 | 1.56%
46 | Nc1ccnc(N2C[C@H]3CC[C@@H](C2)N(CC2CCC2)C3=O)n1 | -0.253%

Row | SMILES | cytotoxicity at 10 µM
47 | COc1ccccc1CCNC(=O)N(C)C(C)CS(C)(=O)=O (stereo unspecified) | -48.8%
48 | c1cc2n(n1)CC(CNCc1ccc(OCC3CC3)nc1)CN2 (stereo unspecified) | -3.97%
49 | CCCn1c(C)c(CC(=O)N(C)CC(=O)OC)c2c1CC(C)(C)CC2=O | -0.839%
50 | O=C(CN1C(=O)c2ccccc2C1=O)N1CCOC2(CCOCC2)C1 | -5.15%
51 | CCC(C)(C)NC(=O)Cn1nc(C)nc1-c1ccccc1 | -15.4%
52 | CCc1cnc(N)nc1NCCCN1CCCCC1CO (stereo unspecified) | -0.0414%
53 | COc1cccc(C(O)Cn2ncc3ncccc3c2=O)c1 (stereo unspecified) | -2.45%
54 | CC(C)N1CCC(Cc2cncc(-c3cccc(C(=O)O)c3)n2)CC1 | -20.8%
55 | Cc1oc(-c2ccco2)nc1CN1CCc2cncnc2C1 | 2.44%
56 | O=C1CC2(CCN(C(=O)c3ccc4c(c3)CCCO4)C2)C(=O)N1 (stereo unspecified) | 3.67%
57 | CCn1c(C)nnc1CN(C)C1CCN(CCc2cccs2)C1 (stereo unspecified) | -7.12%
58 | COc1ccc(CN2C[C@@H]3OCCN(C)[C@@H]3C2)cc1 | -74.8%
59 | CN1CC2(CCN(Cc3cc(Cl)ccc3OCC(=O)O)CC2)OC1=O | 1.6%
60 | CC(C)(C)N1CCN(C(=O)Nc2cc(C(F)(F)F)c[nH]c2=O)CC1 | 5.08%
61 | CCN1CC(C(=O)N(C)Cc2ccon2)CC1=O (stereo unspecified) | 7.08%
62 | CCS(=O)(=O)N(C)C(=O)c1cc(C)n(-c2cccc(OC)c2)c1C | -2.35%
63 | CC(=O)N1CCC(NC(=O)N2CCCC2c2ccsc2)CC1 (stereo unspecified) | 0.421%
64 | O=C(c1cc(C2CC2)on1)N1C[C@H]2CC[C@](O)(c3ccc(F)cc3)[C@H]2C1 | 3.94%
65 | O=c1ccc(-c2ccccc2F)nn1CN1CCCCCC1 | 5.76%
66 | CC(=O)c1ccc(C(=O)N2C[C@@H](CN3CCCC3)[C@@H](CO)C2)cc1 | -0.434%
67 | Cc1csc(N2CCN(C(=O)Cc3cccs3)CC2)n1 | -23.3%
68 | CCn1c(C2CCCN(Cc3ccnc4ccccc34)C2)nn(C)c1=O (stereo unspecified) | -5.92%
69 | O=C(NCc1csc(Br)c1)c1cnccn1 | -23.3%

Row | SMILES | cytotoxicity at 10 µM
70 | Cc1noc(C2(C)CCN(C(=O)C(C)C)CC2)n1 | -5.14%
71 | CCOc1nn(CC)cc1-c1nnc(SCc2cccnc2)n1CC | -0.244%
72 | CN(Cc1cccc2cnccc12)C(=O)CCc1n[nH]c2c1CCCC2 | -7.27%
73 | O=C(c1ccccc1N1CCOCC1)N1CCCC(n2cccn2)C1 (stereo unspecified) | -7.32%
74 | COCCN1CCOCC2(CCCN(Cc3ccc(C)o3)C2)C1 (stereo unspecified) | -5.58%
75 | CN1CCCCC1c1ncc2c(n1)CCN(Cc1ccc(Cl)c(F)c1)C2 (stereo unspecified) | -27.7%
76 | Cc1csc(NC(=O)C2CSCCC(=O)N2)n1 (stereo unspecified) | 4.14%
77 | Cc1ncsc1C(=O)N1CC[C@@H]2[C@@H](CC1)OCCN2c1cccnc1 | 9.4%
78 | O=C(Nc1ccccc1Cn1cncn1)C1CCN(C2CCCCC2)C1 (stereo unspecified) | -5.14%
79 | COc1ccc(C)cc1CN(Cc1nc(C)c(C)o1)C1CCN(C)C1 (stereo unspecified) | -3.41%
80 | CN(C)c1ncnc2c1CCN(C(=O)c1sccc1S(N)(=O)=O)C2 | 0.192%
81 | Cc1cccnc1NC(=O)C1CCN(C(=O)C(C)C)CC1 | 6.7%
82 | CN(Cc1cscn1)C1CCN(C(=O)OC(C)(C)C)CC1 | -3.76%
83 | CC1(C)CC(=O)c2cnc3nc(N4CCCCC4)nc(O)c3c2C1 | -0.0124%
84 | CCSc1ccccc1C(=O)NCCN1CCC(c2cccs2)CC1 | -7.98%
85 | Cc1nn(-c2ccccc2)c(C)c1CN1CCNCC1 | 6.19%
86 | O=C(NS(=O)(=O)c1c(Cl)cccc1Cl)c1cccc2c1OCCO2 | 0.582%
87 | O=C(c1cc(F)ccc1O)N1CCN(C(=O)C2CCC2)CC1 | 1.22%
88 | Cc1nc(CN(C)C(=O)C2CCC(=O)N(CCN(C)C)C2)cs1 (stereo unspecified) | 8.08%
89 | Cc1n[nH]c2c1C(c1ccncc1)SCC(=O)N2 (stereo unspecified) | 4.96%
90 | CCOCCCC(=O)NC1CCN(C(C)c2ccccc2)CC1 (stereo unspecified) | 4.05%
91 | Cc1n[nH]cc1CNCC(c1cccc(F)c1)N(C)C (stereo unspecified) | -0.0972%
92 | Cc1c(C)n(CC(O)CN2CCN(CCO)CC2)c2c(Cl)cccc12 (stereo unspecified) | -12.9%

Row | SMILES | cytotoxicity at 10 µM
93 | O=C(NCc1ccccc1Cn1ccnc1)N1CCOCC1 | 0.84%
94 | O=C1NCCCN1Cc1nc(-c2ccc(N3CCCCC3)cc2)no1 | 3.24%
95 | O=C(c1cccc(O)c1)N1C[C@@H](CN2CCCCC2)[C@@H](CO)C1 | -2.88%
96 | O=C(CCn1cccn1)NCCOc1ncc(Cl)cc1Cl | -3.82%
97 | Cc1ccc(-c2nc(CNC3CCc4ncnn4C3)no2)cc1 (stereo unspecified) | -1.43%
98 | CN(Cc1nnnn1C1CC1)CC1COc2ccccc2O1 (stereo unspecified) | -5.79%
99 | CCC(NS(=O)(=O)c1ccc(C(=O)NC2CC2)cc1)c1ccnn1C (stereo unspecified) | 9.65%
100 | COc1ccc(-c2cccc3c2OC(CN)C3)cc1F (stereo unspecified) | -51.4%
101 | CC(Nc1cccc2c1OCCO2)C(=O)Nc1ccc(S(N)(=O)=O)cc1 (stereo unspecified) | -3.93%
102 | COC(=O)c1ccc(N2CCN(C(=O)c3ccn(C)c(=O)c3)CC2)cc1 | 2.7%
103 | CC(C)CN1C[C@@H]2CN(C(=O)c3cccn3C)C[C@@H]2C1=O | -111%
104 | O=C(CN1C(=O)CC2(CCCC2)C1=O)NCCc1nccs1 | 0.566%
105 | CNc1ncccc1C(=O)N1CCCC2(C1)C(=O)N(C)c1ccccc12 (stereo unspecified) | -5.27%
106 | O=C(NCCc1noc(C2CCCO2)n1)c1cn2ccsc2n1 (stereo unspecified) | -4.4%
107 | Cn1ncc2ccc(C3CCCN(C(=O)Cc4cccs4)C3)nc21 (stereo unspecified) | 10%
108 | Cc1noc(C)c1CNC(=O)N(C)C1CCN(c2ccccc2)C1=O (stereo unspecified) | -8.63%
109 | O=C(c1ccco1)N1CCCC2(CN(Cc3ccoc3)CCO2)C1 (stereo unspecified) | -2.59%
110 | CN1CCN(Cc2nnc(C3CCN(C(CO)CO)CC3)n2C)CC1 | 2.52%
111 | COC(=O)NC1(C(=O)NCc2ccc(-c3ccn[nH]3)cc2)CCCC1 | -7.65%
